Data as given in publication PMC6718129 (Drug Design, Development and Therapy, 2019).

What was measured:
[1] = test system: phosphorylated Rb protein in A-549 cell line; assay: Rb phosphorylation by quantitative immunofluorescence; type: cell-based, human; details: A-549, dose-response
How it was run: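 A-549 cells were treated with vehicle or test compound (less than 100 µM down to 50 nM) for 24 or 48 hr. Nuclear phospho-Rb was measured by immunofluorescence, and total DNA content per cell gave the cell-cycle phase. Automated image analysis quantified P-Rb changes as dose–response curves, from which IC50 values were taken.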

A-549 cell line = assay: Cell cycle distribution by total DNA content; type: cell-based, human; details: A-549, 24 and 48 hrs
How it was run: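 A-549 cells treated 24 or 48 hr over a range from below 100 µM down to 50 nM, alongside a reference drug. Total DNA content per cell was quantified to assign cell cycle phase, together with immunofluorescent imaging of nuclear phosphorylated Rb. Automated image analysis quantified changes, and IC50 values were taken from dose–response curves.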

For CCN(CC)CCNC(=O)c1c(C)[nH]c(/C=C2\C(=O)Nc3ccc(F)cc32)c1C [Sunitinib], the “levels of phosphorylated Rb protein (immunofluorescence)” value [1] was “substantially reduced the extent of phosphorylated Rb protein in a dose-dependent fashion” and the Cell cycle influences (A-549 cell line) was “increase in the percentage of cells in the S or G2/M phases of the cell cycle, with a concomitant reduction in the G1 phase”.
